Measurements published in BindingDB's records for doi:10.1016/j.bmc.2019.03.050 (University of Illinois At Chicago, 2019).

Key:
[1] = biological target: T1, Replicase polyprotein 1ab (Middle East respiratory syndrome-related coronavirus (isolate United Kingdom/H123990006/2012), UniProt K9N7C7); assay: Binding affinity to MERS-CoV papain-like protease by SPR analysis
Procedure, shortened: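 SPR on Biacore T200. Enzyme at 50 µg/mL in 10 mM sodium acetate pH 5.5 amine-coupled to CM5 chip (~10,000 RU); blank flow cells as reference. Compounds 0-50 µM (2-fold series) in PBSP + 0.5 mM TCEP, 2% DMSO, 30 µL/min, 25°C; double-referenced. KD from steady-state responses fit to rectangular hyperbola; rate constants from global 1:1 Langmuir fit.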

[2] = biological target: T1, Replicase polyprotein 1ab; assay: Inhibition of MERS-CoV papain-like protease using Z-Arg-Leu-Arg-Gly-Gly-AMC as substrate preincubated for 5 mins followed by substrate addition and measured for 10 mins by fluorescence assay
[3] = biological target: T1, Replicase polyprotein 1ab; assay: Competitive-inhibition of MERS-CoV papain-like protease using varying levels of Z-Arg-Leu-Arg-Gly-Gly-AMC as substrate by Dixon-plot analysis

T1 sequence (K9N7C7 854-2740 limits assumed): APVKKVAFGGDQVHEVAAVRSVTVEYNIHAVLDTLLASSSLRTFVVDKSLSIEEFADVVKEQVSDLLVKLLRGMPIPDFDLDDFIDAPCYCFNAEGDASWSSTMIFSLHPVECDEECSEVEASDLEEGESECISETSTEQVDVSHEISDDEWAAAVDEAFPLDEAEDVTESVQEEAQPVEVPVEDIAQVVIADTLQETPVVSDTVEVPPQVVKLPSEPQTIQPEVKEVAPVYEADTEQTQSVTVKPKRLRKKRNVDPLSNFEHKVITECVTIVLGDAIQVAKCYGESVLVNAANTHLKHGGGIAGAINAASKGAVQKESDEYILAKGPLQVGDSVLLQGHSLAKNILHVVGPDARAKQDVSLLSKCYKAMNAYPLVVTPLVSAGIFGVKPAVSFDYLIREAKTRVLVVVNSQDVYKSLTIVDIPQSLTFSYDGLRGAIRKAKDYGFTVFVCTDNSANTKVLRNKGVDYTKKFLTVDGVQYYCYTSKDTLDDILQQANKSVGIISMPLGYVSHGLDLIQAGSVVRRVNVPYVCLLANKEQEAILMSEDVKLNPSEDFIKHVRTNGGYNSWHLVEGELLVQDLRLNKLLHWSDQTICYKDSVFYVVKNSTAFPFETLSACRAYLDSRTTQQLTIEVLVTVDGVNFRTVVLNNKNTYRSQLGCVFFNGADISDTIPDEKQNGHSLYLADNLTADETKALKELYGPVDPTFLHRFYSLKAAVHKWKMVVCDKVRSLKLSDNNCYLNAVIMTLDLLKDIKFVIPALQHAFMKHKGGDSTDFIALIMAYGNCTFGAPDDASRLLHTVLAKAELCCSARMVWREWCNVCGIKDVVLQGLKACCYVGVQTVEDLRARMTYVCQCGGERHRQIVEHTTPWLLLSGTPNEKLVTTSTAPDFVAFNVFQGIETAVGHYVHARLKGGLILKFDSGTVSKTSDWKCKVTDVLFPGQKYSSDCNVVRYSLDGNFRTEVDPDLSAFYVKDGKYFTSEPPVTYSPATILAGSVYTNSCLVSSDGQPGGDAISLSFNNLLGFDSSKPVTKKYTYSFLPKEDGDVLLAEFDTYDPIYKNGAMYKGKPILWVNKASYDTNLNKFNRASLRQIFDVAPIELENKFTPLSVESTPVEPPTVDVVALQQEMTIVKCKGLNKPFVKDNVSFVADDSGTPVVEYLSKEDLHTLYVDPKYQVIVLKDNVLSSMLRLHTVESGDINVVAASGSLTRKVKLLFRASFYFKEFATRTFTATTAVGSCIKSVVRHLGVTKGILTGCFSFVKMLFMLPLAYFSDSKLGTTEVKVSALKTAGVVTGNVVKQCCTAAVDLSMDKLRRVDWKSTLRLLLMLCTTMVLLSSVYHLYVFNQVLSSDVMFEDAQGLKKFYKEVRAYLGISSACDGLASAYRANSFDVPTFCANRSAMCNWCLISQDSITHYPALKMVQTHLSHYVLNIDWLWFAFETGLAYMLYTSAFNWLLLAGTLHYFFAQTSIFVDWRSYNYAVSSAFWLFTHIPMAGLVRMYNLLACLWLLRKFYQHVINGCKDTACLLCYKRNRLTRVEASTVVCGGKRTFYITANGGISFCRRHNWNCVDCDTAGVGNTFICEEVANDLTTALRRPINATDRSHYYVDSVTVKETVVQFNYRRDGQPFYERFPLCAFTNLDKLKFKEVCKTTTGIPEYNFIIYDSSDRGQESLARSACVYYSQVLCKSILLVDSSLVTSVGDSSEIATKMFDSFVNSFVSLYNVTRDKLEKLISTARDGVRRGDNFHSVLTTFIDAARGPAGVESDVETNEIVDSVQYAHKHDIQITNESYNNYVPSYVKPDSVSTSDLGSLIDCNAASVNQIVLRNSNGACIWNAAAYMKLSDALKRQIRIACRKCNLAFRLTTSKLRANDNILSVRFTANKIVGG

`O=C(NC1=CC=CC2C(=O)C=C(c3nn[nH]n3)OC12)c1ccc(OCCCCc2ccccc2)cc1` (stereo not drawn) [ONO-1078] showed a Kd [1] of 14.1 µM, an IC50 [2] of 25 µM and a Ki [3] of 127 µM.
